Calls of active or inactive are those of the source.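 How the source made its calls, unless noted: active means viability at or below 30% in both replicate assays; inconclusive means viability at or below 30% in just one of the two assays; inactive means the rest.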
experiment: HUVEC growth inhibition – cell-based, human, primary screen (AID 575); conditions: HUVEC proliferation, CellTiter-Glo luminescence, 72 h; at 10 µM; stronger effect = lower value;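 further: 100% = median of untreated cell wells with 0.1% DMSO on each plate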
Outline: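 Test system: primary human umbilical vein endothelial cells. Quantity: 1250 cells/well. Compound: single 10 µM dose, 0.1% DMSO, from 5x medium stock. Timing: 72 h treatment at 37 °C. Detection: ATP-based CellTiter-Glo luminescent read. Benchmarks: vehicle and MePR control wells. Format: 384-well plates coated with collagen.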

SMILES	viability
CC(C)(C)Cc1nc(-c2ccccn2)no1	88.4% (inactive)
CC1CCc2cc(F)cc3c(O)c(C(=O)NCC4CCCO4)c(=O)n1c23 (stereo not given)	80.8% (inactive)
Cn1cnnc1SCC(=O)Nc1sc2c(c1C#N)CCCCC2	73.5% (inactive)
CCCCCOC(=O)C1=C(C)N(C)C(=O)NC1c1cc(Br)c(O)c(OC)c1 (stereo not given)	72.7% (inactive)
COC(=O)c1cnc2c(C(F)(F)F)cccc2c1OC	97.6% (inactive)
O=C(COc1ccccc1)NCCSCc1ccco1	104% (inactive)
CCOC(=O)C(NC(=O)c1ccc(OC)cc1)(N1CCOCC1)C(F)(F)F (stereo not given)	115% (inactive)
Cc1ccc(S(=O)(=O)N2CCC(C(=O)N[C@@H](Cc3ccccc3)C(=O)O)CC2)cc1	108% (inactive)
COC(=O)c1cc(OC)c(OCc2cc(C(=O)OC)oc2C)c(OC)c1	107% (inactive)
O=C(Nc1cccc(O)c1)c1ccccc1	78% (inactive)
Cn1c(=O)c2c(nc(SCCCC#N)n2Cc2ccccc2F)n(C)c1=O	95.8% (inactive)
Cc1cc(=O)oc2ccc(OCC(=O)N3CCC(C)CC3)cc12	92.3% (inactive)
CC(C(=O)N1CCCCC1)n1ncn2cccc2c1=O (stereo not given)	94.2% (inactive)
O=C(Nc1ccccc1C(=O)NCC1CCCO1)c1ccco1 (stereo not given)	97.9% (inactive)
Cc1cc(C)n(CC2CC(=O)N(c3ccc(Cl)c(Cl)c3)C2=O)n1 (stereo not given)	89.9% (inactive)
CC(=O)c1cn(CC(=O)NCc2ccc3c(c2)OCO3)c2ccccc12	98.4% (inactive)
Cc1ccc(S(=O)(=O)n2nc(OC(=O)c3ccco3)cc2N)cc1	96.4% (inactive)
O=C(Cc1cccs1)Nc1ccccc1C(=O)O	87.5% (inactive)
CC1CCN(S(=O)(=O)c2ccc3[nH]cc(C(=O)NCCN4CCOCC4)c(=O)c3c2)CC1	94% (inactive)
CC(C)(C)NC(=O)NC(=O)COc1ccccc1C#N	108% (inactive)

SMILES	viability
COc1ccccc1NC(=O)C1=C(C)Nc2ncnn2C1c1ccc(C)o1 (stereo not given)	104% (inactive)
COc1cccc(NC(=O)CSc2nnc(-c3cc(-c4ccccn4)nc4ccccc34)o2)c1	81% (inactive)
O=C(Nc1ccc2c(c1)nc1n2CCSC1)c1ccccc1	108% (inactive)
O=C(O)c1cc(/C=N\O)ccc1OCc1ccccc1	95.9% (inactive)
CC(=O)Nc1cccc(OCC(O)Cn2cnc3ccccc32)c1 (stereo not given)	90% (inactive)
Cc1cc(/C=N/n2cnnc2)c(C)n1-c1ccc(Cl)cc1Cl	92.3% (inactive)
CC1CN(C(=O)CSc2nnc(-c3ccncc3)n2-c2ccccc2)CC(C)O1 (stereo not given)	103% (inactive)
CCn1cc(S(=O)(=O)CC(=O)Nc2ccc(OC)cc2)c2ccccc21	105% (inactive)
O=C(c1ccco1)N1CCN(S(=O)(=O)c2ccc(C3CCCCC3)cc2)CC1	99.9% (inactive)
CC(C(=O)N1CCOCC1)N1c2cccc3cccc(c23)S1(=O)=O (stereo not given)	100% (inactive)
CCOc1ccc(C2/C(=C(/O)c3ccc(OC)cc3)C(=O)C(=O)N2c2cc(C)on2)cc1OC (stereo not given)	82.3% (inactive)
COC(=O)c1cccc(S(=O)(=O)N2CCN(c3nc4ccccc4s3)CC2)c1	87.8% (inactive)
CSC1=C(C#N)C(c2ccc(Cl)cc2)C2=C(CC(C)(C)CC2=O)N1 (stereo not given)	72.1% (inactive)
CCOc1ccccc1NC(=O)CN(c1ccc(C)cc1)S(=O)(=O)c1c(C)noc1C	68.3% (inactive)
Cc1ccc(C2N(c3ccc(Cl)c(Cl)c3)C(=O)C3CCCN32)o1 (stereo not given)	78.7% (inactive)
Cc1ccc2[nH]cc(C(=O)CN3CCC4(CC3)OCCO4)c2c1	104% (inactive)
O=S1(=O)CC(N2CCCCC2)C(N2CCCCC2)C1 (stereo not given)	108% (inactive)
C=CCn1c(N)c(C(=O)NCCC2=CCCCC2)sc1=S	44.6% (inactive)
COc1cc(OC)cc(-n2nnnc2SCC(=O)N2CCCC2)c1	94.9% (inactive)
Cc1cc2oc(=O)cc(CN3CCN(Cc4ccc5c(c4)OCO5)CC3)c2cc1C	84.3% (inactive)

experiment: growth inhibitors of H69AR lung tumor, primary screen, human, duplicate replicates (AID 580;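 active means viability at or under a set limit in both replicates, limit being median viability minus 3 SD, cut at about 48% in these data, passing the limit was not always enough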;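 further: 100% = mean luminescence of untreated wells and 0% = no signal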); conditions: H69AR lung tumor cells viability, ATP luminescence, 72 h; at 10 µM; stronger effect = lower value

SMILES	viability
CC(C)(C)Cc1nc(-c2ccccn2)no1	100% (inactive)
CC1CCc2cc(F)cc3c(O)c(C(=O)NCC4CCCO4)c(=O)n1c23 (stereo not given)	85.6% (inactive)
Cn1cnnc1SCC(=O)Nc1sc2c(c1C#N)CCCCC2	95.2% (inactive)
CCCCCOC(=O)C1=C(C)N(C)C(=O)NC1c1cc(Br)c(O)c(OC)c1 (stereo not given)	83.2% (inactive)
COC(=O)c1cnc2c(C(F)(F)F)cccc2c1OC	98.4% (inactive)
O=C(COc1ccccc1)NCCSCc1ccco1	89.3% (inactive)
CCOC(=O)C(NC(=O)c1ccc(OC)cc1)(N1CCOCC1)C(F)(F)F (stereo not given)	100% (inactive)
Cc1ccc(S(=O)(=O)N2CCC(C(=O)N[C@@H](Cc3ccccc3)C(=O)O)CC2)cc1	86.9% (inactive)
COC(=O)c1cc(OC)c(OCc2cc(C(=O)OC)oc2C)c(OC)c1	90.7% (inactive)
O=C(Nc1cccc(O)c1)c1ccccc1	95.2% (inactive)
Cn1c(=O)c2c(nc(SCCCC#N)n2Cc2ccccc2F)n(C)c1=O	71.2% (inactive)
Cc1cc(=O)oc2ccc(OCC(=O)N3CCC(C)CC3)cc12	96.3% (inactive)
CC(C(=O)N1CCCCC1)n1ncn2cccc2c1=O (stereo not given)	102% (inactive)
O=C(Nc1ccccc1C(=O)NCC1CCCO1)c1ccco1 (stereo not given)	98.7% (inactive)
Cc1cc(C)n(CC2CC(=O)N(c3ccc(Cl)c(Cl)c3)C2=O)n1 (stereo not given)	104% (inactive)
CC(=O)c1cn(CC(=O)NCc2ccc3c(c2)OCO3)c2ccccc12	99% (inactive)
Cc1ccc(S(=O)(=O)n2nc(OC(=O)c3ccco3)cc2N)cc1	88.8% (inactive)
O=C(Cc1cccs1)Nc1ccccc1C(=O)O	103% (inactive)
CC1CCN(S(=O)(=O)c2ccc3[nH]cc(C(=O)NCCN4CCOCC4)c(=O)c3c2)CC1	96.4% (inactive)
CC(C)(C)NC(=O)NC(=O)COc1ccccc1C#N	106% (inactive)

SMILES	viability
COc1ccccc1NC(=O)C1=C(C)Nc2ncnn2C1c1ccc(C)o1 (stereo not given)	99.3% (inactive)
COc1cccc(NC(=O)CSc2nnc(-c3cc(-c4ccccn4)nc4ccccc34)o2)c1	76.4% (inactive)
O=C(Nc1ccc2c(c1)nc1n2CCSC1)c1ccccc1	92.7% (inactive)
O=C(O)c1cc(/C=N\O)ccc1OCc1ccccc1	103% (inactive)
CC(=O)Nc1cccc(OCC(O)Cn2cnc3ccccc32)c1 (stereo not given)	97.9% (inactive)
Cc1cc(/C=N/n2cnnc2)c(C)n1-c1ccc(Cl)cc1Cl	90.6% (inactive)
CC1CN(C(=O)CSc2nnc(-c3ccncc3)n2-c2ccccc2)CC(C)O1 (stereo not given)	97.6% (inactive)
CCn1cc(S(=O)(=O)CC(=O)Nc2ccc(OC)cc2)c2ccccc21	91.8% (inactive)
O=C(c1ccco1)N1CCN(S(=O)(=O)c2ccc(C3CCCCC3)cc2)CC1	85.6% (inactive)
CC(C(=O)N1CCOCC1)N1c2cccc3cccc(c23)S1(=O)=O (stereo not given)	93.5% (inactive)
CCOc1ccc(C2/C(=C(/O)c3ccc(OC)cc3)C(=O)C(=O)N2c2cc(C)on2)cc1OC (stereo not given)	89.4% (inactive)
COC(=O)c1cccc(S(=O)(=O)N2CCN(c3nc4ccccc4s3)CC2)c1	81% (inactive)
CSC1=C(C#N)C(c2ccc(Cl)cc2)C2=C(CC(C)(C)CC2=O)N1 (stereo not given)	66% (inactive)
CCOc1ccccc1NC(=O)CN(c1ccc(C)cc1)S(=O)(=O)c1c(C)noc1C	81% (inactive)
Cc1ccc(C2N(c3ccc(Cl)c(Cl)c3)C(=O)C3CCCN32)o1 (stereo not given)	96.2% (inactive)
Cc1ccc2[nH]cc(C(=O)CN3CCC4(CC3)OCCO4)c2c1	92.2% (inactive)
O=S1(=O)CC(N2CCCCC2)C(N2CCCCC2)C1 (stereo not given)	95.3% (inactive)
C=CCn1c(N)c(C(=O)NCCC2=CCCCC2)sc1=S	83.2% (inactive)
COc1cc(OC)cc(-n2nnnc2SCC(=O)N2CCCC2)c1	87.4% (inactive)
Cc1cc2oc(=O)cc(CN3CCN(Cc4ccc5c(c4)OCO5)CC3)c2cc1C	80.6% (inactive)
